{
  "source": "paper PMC9306949",
  "about": "(Clinical Pharmacology in Drug Development, 2022)",
  "key": {"[1]": {"conditions": "cynomolgus macaques; cited from earlier work"}, "[2]": {"system": "MIC‐1", "assay": "Serum MIC-1 pharmacodynamics", "assay_type": "in vivo, human", "conditions": "for P, baseline predose MIC‐1 concentration / MIC‐1 %CFBC24 (percent change from predose concentration at 24 hours) / MIC‐1 %CFBCmax (percent change from predose concentration at Cmax) / MIC‐1 AUC0‐24 / MIC‐1 AUC0‐inf / MIC‐1 AUC0‐t / MIC‐1 C24 / MIC‐1 FoldC24 (C24/P): serum, mean (%CV)"}, "[3]": {"conditions": "cited from earlier work"}, "[4]": {"assay_type": "in vivo, human", "conditions": "for exposure in UGT1A1*28 heterozygous poor metabolizers (6/7 TA repeats) vs WT (6/6 TA repeats): Treatment A, n = 16 vs n = 12; for C24: mean (%CV)"}, "[5]": {"system": "MIC‐1", "conditions": "patients with solid tumors/MM and AML; cited from earlier work"}, "[6]": {"conditions": "physiologically based PK modeling; cited from earlier work"}, "[7]": {"conditions": "cited from earlier work", "remark": "listed apart in the source"}, "[8]": {"assay": "Urine excretion of navtemadlin and M1", "assay_type": "in vivo, human"}, "[9]": {"assay": "Safety: treatment-emergent adverse events", "assay_type": "in vivo, human"}, "[10]": {"conditions": "cited from earlier work", "remark": "listed apart in the source"}, "[11]": {"conditions": "monoprotic carboxylic acid; cited from earlier work"}, "[12]": {"system": "T, B, and natural killer lymphocytes in peripheral blood", "assay": "Immunophenotyping of whole blood", "assay_type": "in vivo, human", "conditions": "periods 1 and 4; absolute counts and percentages", "procedure,_shortened": "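Healthy adults took single 60-mg oral doses of the test compound. Whole blood (K2EDTA) was drawn at screening, predose on day 1 of periods 1 and 4, and on day 5 (96 h postdose). A validated GLP flow cytometry method gave absolute counts and percentages of peripheral T, B and NK lymphocytes.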"}, "[13]": {"conditions": "Treatment A: 60 mg new tablet fasted"}, "[14]": {"conditions": "Treatment B: 60 mg new tablet fed"}, "[15]": {"conditions": "Treatment C: 60 mg old tablet fasted"}, "[16]": {"conditions": "period 1 (old tablet fasted), 0-48 h urine"}, "[17]": {"conditions": "single 60-mg doses, healthy subjects"}},
  "note": "Entries after “also recorded” stand apart in the source; their conditions may differ. Like-named read-outs stand apart in the source and are kept apart here. Marks after values point to notes of the source that are not given here.",
  "data": [
    {"smiles": "CC(C)[C@@H](CS(=O)(=O)C(C)C)N1C(=O)[C@@](C)(CC(=O)O)C[C@H](c2cccc(Cl)c2)[C@H]1c1ccc(Cl)cc1", "note": "[Navtemadlin]", "values": [
      {"measurement": "urinary excretion route", "setting": "[1]", "result": "minor excretion route"},
      {"measurement": "pharmacodynamic half‐life of MIC‐1 serum elevations", "setting": "[2]; 60‐mg dose, healthy subjects", "result": "> 20", "unit": "h"},
      {"measurement": "correlation navtemadlin AUC0‐t vs MIC‐1 AUC0‐t, intercept", "setting": "[2]; Treatment A, AUC in nM • h", "result": 1.97},
      {"measurement": "correlation navtemadlin AUC0‐t vs MIC‐1 AUC0‐t, slope", "setting": "[2]; Treatment A, AUC in nM • h", "result": 0.0006},
      {"measurement": "P, baseline predose MIC‐1 concentration", "setting": "[2]; Treatment A: 60 mg new tablet fasted (periods 2-4)", "result": "170 (119.8); 60 pg/mL"},
      {"measurement": "MIC‐1 %CFBC24 (percent change from predose concentration at 24 hours)", "setting": "[2]; [13]", "result": "2297 (101); 60%"},
      {"measurement": "MIC‐1 %CFBCmax (percent change from predose concentration at Cmax)", "setting": "[2]; [13]", "result": "3759 (103.5); 60%"},
      {"measurement": "MIC‐1 AUC0‐24", "setting": "[2]; [13]", "result": "32743 (49.4); 60 pg • h/mL"},
      {"measurement": "MIC‐1 AUC0‐inf", "setting": "[2]; [13]", "result": "96215 (51.9); 31 pg • h/mL"},
      {"measurement": "MIC‐1 AUC0‐t", "setting": "[2]; [13]", "result": "89409 (48.7); 60 pg • h/mL"},
      {"measurement": "MIC‐1 C24", "setting": "[2]; [13]", "result": "1318 (50.5); 60 pg/mL"},
      {"measurement": "MIC‐1 FoldC24 (C24/P)", "setting": "[2]; [13]", "result": "24.0 (96.8); 60"},
      {"measurement": "P, baseline predose MIC‐1 concentration", "setting": "[2]; Treatment B: 60 mg new tablet fed (periods 2-4)", "result": "214 (133.2); 30 pg/mL"},
      {"measurement": "MIC‐1 %CFBC24 (percent change from predose concentration at 24 hours)", "setting": "[2]; [14]", "result": "1778 (115.5); 30%"},
      {"measurement": "MIC‐1 %CFBCmax (percent change from predose concentration at Cmax)", "setting": "[2]; [14]", "result": "2684 (115.7); 30%"},
      {"measurement": "MIC‐1 AUC0‐24", "setting": "[2]; [14]", "result": "29820 (52.7); 30 pg • h/mL"},
      {"measurement": "MIC‐1 AUC0‐inf", "setting": "[2]; [14]", "result": "67607 (35.1); 16 pg • h/mL"},
      {"measurement": "MIC‐1 AUC0‐t", "setting": "[2]; [14]", "result": "81332 (54.2); 30 pg • h/mL"},
      {"measurement": "MIC‐1 C24", "setting": "[2]; [14]", "result": "1209 (47.7); 30 pg/mL"},
      {"measurement": "MIC‐1 FoldC24 (C24/P)", "setting": "[2]; [14]", "result": "18.8 (109.4); 30"},
      {"measurement": "P, baseline predose MIC‐1 concentration", "setting": "[2]; Treatment C: 60 mg old tablet fasted (period 1)", "result": "505 (41); 30 pg/mL"},
      {"measurement": "MIC‐1 %CFBC24 (percent change from predose concentration at 24 hours)", "setting": "[2]; [15]", "result": "139 (61.8); 30%"},
      {"measurement": "MIC‐1 %CFBCmax (percent change from predose concentration at Cmax)", "setting": "[2]; [15]", "result": "393 (62.5); 30%"},
      {"measurement": "MIC‐1 AUC0‐24", "setting": "[2]; [15]", "result": "34365 (53.4); 30 pg • h/mL"},
      {"measurement": "MIC‐1 AUC0‐inf", "setting": "[2]; [15]", "result": "110915 (30.5); 4 pg • h/mL"},
      {"measurement": "MIC‐1 AUC0‐t", "setting": "[2]; [15]", "result": "91175 (38.5); 30 pg • h/mL"},
      {"measurement": "MIC‐1 C24", "setting": "[2]; [15]", "result": "1144 (38.4); 30 pg/mL"},
      {"measurement": "MIC‐1 FoldC24 (C24/P)", "setting": "[2]; [15]", "result": "2.39 (36); 30"},
      {"measurement": "protein‐bound", "setting": "[3]", "result": 97.5, "unit": "%"},
      {"measurement": "delay of tmax after a meal", "setting": "[4]; B vs A: new tablet fed vs fasted", "result": 1, "unit": "h"},
      {"measurement": "exposure in UGT1A1*28 heterozygous poor metabolizers (6/7 TA repeats) vs WT (6/6 TA repeats)", "setting": "[4]", "result": "slightly lower"},
      {"measurement": "exposure in UGT1A1*28 heterozygous poor metabolizers (6/7 TA repeats) vs WT (6/6 TA repeats)", "setting": "[4]; listed as navtemadlin", "result": "generally comparable"},
      {"measurement": "time of second peak after dosing (enterohepatic recirculation)", "setting": "[4]; all 3 treatments", "result": "around 10 hours"},
      {"measurement": "tmax", "setting": "[4]; human, plasma, oral, 60 mg", "result": 2.01, "unit": "h"},
      {"measurement": "PK in H. pylori–positive vs H. pylori–negative subjects", "setting": "[4]; n = 12 positive vs n = 18 negative", "result": "not markedly different; also recorded: not markedly affected"},
      {"measurement": "decrease in extent of exposure (AUC0‐24, AUC0‐t, AUC0‐inf) with a high‐fat meal", "setting": "[4]; new tablet fed vs fasted", "result": "12% to 18%"},
      {"measurement": "intersubject variability, AUC0‐24 %CV", "setting": "[4]; new tablet, fasted", "result": 55, "unit": "%"},
      {"measurement": "intersubject variability, Cmax %CV", "setting": "[4]; new tablet, fasted", "result": 66, "unit": "%"},
      {"measurement": "difference in median tmax between fed and fasted conditions, significance", "setting": "[4]; new tablet, Wilcoxon signed-rank, alpha level of 0.1", "result": "statistically significant"},
      {"measurement": "C24", "setting": "[4]; plasma, Treatment A: 60-mg new tablet, fasted", "result": "37.4 (83.9); 60 ng/mL"},
      {"measurement": "C24", "setting": "[4]; plasma, Treatment B: 60-mg new tablet, fed (high-fat meal)", "result": "29.3 (83.3); 30 ng/mL"},
      {"measurement": "C24", "setting": "[4]; plasma, Treatment C: 60-mg old tablet, fasted", "result": "29.3 (83.6); 30 ng/mL"},
      {"measurement": "intrasubject variability of PK parameters", "setting": "[4]; reference formulation: new tablet, fasted", "result": "< 30", "unit": "%"},
      {"measurement": "tmax, difference of medians (90%CI)", "setting": "[4]; test-reference: B (new tablet fed) minus A (new tablet fasted)", "result": "0.5 (0.004‐0.9) ^e , ^f h"},
      {"measurement": "tmax, difference of medians (90%CI)", "setting": "[4]; test-reference: C (old tablet fasted) minus A (new tablet fasted)", "result": "0.1 (–0.3 to 0.6) ^e , ^f h"},
      {"measurement": "effect on serum PD marker MIC‐1", "setting": "[5]", "result": "dose‐ and plasma concentration–dependent increases"},
      {"measurement": "fraction absorbed", "setting": "[6]", "result": "~100", "unit": "%"},
      {"measurement": "dose dependence of exposure", "setting": "[7]; dose range of 15 mg to 480 mg", "result": "linear"},
      {"measurement": "apparent oral central volume of distribution", "setting": "[7]; patients with solid tumors", "result": 62.9, "unit": "L"},
      {"measurement": "mean amount excreted in urine", "setting": "[8]; [16]", "result": 12.1, "unit": "µg"},
      {"measurement": "mean fraction of dose excreted in urine", "setting": "[8]; [16]", "result": 0.02, "unit": "%"},
      {"measurement": "urine excretion", "setting": "[8]; single 60-mg dose, healthy subjects", "result": "negligible"},
      {"measurement": "All TEAEs: Number of Subjects with TEAE", "setting": "[9]; Treatment A (Combined): new tablet fasted", "result": 5},
      {"measurement": "All TEAEs: Number of Subjects with TEAE", "setting": "[9]; Treatment B: new tablet fed", "result": 2},
      {"measurement": "All TEAEs: Number of Subjects with TEAE", "setting": "[9]; Treatment C: old tablet fasted (period 1)", "result": "Nine"},
      {"measurement": "incidence of constipation (TEAE)", "setting": "[9]; occurred only with treatment C (old tablet, fasted)", "result": 13, "unit": "%"},
      {"measurement": "incidence of headache (TEAE)", "setting": "[9]; occurred with all treatments A, B, and C", "result": 10, "unit": "%"},
      {"measurement": "TEAE related to navtemadlin", "setting": "[9]; reported once, treatment B (new tablet fed)", "result": "Headache"},
      {"measurement": "discontinuations due to adverse events", "setting": "[9]; [17]", "result": "without any discontinuations; also recorded: no subject discontinued due to an AE"},
      {"measurement": "serious adverse events or deaths", "setting": "[9]; [17]", "result": "No serious adverse events or deaths occurred; also recorded: No deaths or serious AEs occurred"},
      {"measurement": "severity of adverse events", "setting": "[9]; [17]", "result": "mild"},
      {"measurement": "solubility, pH dependence", "setting": "[10]", "result": "increases with increasing pH"},
      {"measurement": "pKa", "setting": "[11]", "result": 4.35},
      {"measurement": "lymphocyte subsets and monocytes, postdose (96 hours) vs predose", "setting": "[12]", "result": "did not differ"}
    ]}
  ]
}
